Laboratory results published in ChEMBL document CHEMBL4346734, “Modification of the 4-phenylbutyl side chain of potent 3-benzazepine-based GluN2B receptor antagonists” (Bioorg Med Chem, 2019).
pKi: −log10 of the molar value.

Tests used:
[1] = target: Glutamate receptor ionotropic, NMDA 2B (Homo sapiens, UniProt Q05586+Q13224); experiment: Displacement of [3H]ifenprodil from human GluN2B expressed in mouse L(tk-) cell membranes co-expressing GluN1a incubated for 120 mins by scintillation counting method
Glutamate receptor ionotropic, NMDA 2B, sequence (Q13224 whole entry, one chain of several): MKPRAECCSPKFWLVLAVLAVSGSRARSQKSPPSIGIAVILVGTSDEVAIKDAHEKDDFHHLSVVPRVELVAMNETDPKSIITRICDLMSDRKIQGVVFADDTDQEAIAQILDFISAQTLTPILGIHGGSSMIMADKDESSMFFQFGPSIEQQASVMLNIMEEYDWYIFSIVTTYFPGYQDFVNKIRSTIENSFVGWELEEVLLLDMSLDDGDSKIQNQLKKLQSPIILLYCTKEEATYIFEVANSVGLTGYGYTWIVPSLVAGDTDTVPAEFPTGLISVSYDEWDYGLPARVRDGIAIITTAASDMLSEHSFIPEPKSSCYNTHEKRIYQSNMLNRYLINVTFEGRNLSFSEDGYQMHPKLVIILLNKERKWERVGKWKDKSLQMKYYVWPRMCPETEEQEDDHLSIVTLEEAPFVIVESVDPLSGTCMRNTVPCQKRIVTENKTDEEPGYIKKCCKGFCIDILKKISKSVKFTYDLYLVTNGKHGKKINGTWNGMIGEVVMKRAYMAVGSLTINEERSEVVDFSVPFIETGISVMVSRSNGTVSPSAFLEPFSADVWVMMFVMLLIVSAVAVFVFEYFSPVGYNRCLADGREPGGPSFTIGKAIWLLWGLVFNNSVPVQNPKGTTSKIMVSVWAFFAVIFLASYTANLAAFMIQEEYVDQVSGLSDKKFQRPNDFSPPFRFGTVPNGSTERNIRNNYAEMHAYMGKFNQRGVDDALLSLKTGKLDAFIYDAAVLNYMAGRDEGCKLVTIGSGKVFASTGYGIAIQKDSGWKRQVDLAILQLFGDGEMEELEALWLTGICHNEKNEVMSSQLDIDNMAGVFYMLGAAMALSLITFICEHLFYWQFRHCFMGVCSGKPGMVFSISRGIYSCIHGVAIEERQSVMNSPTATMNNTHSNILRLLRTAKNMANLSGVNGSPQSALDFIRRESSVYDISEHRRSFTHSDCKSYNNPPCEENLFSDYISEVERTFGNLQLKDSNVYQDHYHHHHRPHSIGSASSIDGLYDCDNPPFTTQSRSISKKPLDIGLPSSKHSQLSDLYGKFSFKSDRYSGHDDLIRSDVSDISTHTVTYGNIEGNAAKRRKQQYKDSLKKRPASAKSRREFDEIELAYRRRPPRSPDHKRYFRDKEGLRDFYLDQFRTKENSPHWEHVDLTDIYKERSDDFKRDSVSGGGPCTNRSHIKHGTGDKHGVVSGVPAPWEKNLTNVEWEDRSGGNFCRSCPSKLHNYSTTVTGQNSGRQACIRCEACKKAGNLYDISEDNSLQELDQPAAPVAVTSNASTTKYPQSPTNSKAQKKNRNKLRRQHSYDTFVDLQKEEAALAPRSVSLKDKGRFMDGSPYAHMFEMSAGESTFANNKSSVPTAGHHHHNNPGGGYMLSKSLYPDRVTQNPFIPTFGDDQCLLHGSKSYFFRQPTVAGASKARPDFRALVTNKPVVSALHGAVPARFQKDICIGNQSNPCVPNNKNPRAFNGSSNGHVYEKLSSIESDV

[2] = target: T1, Sigma non-opioid intracellular receptor 1 (Cavia porcellus, UniProt Q60492); experiment: Displacement of [3H]-(+)pentazocine from sigma-1 receptor in guinea pig brain membranes after 120 mins by scintillation counting method; type: cell membranes
T1 sequence (Q60492 whole entry): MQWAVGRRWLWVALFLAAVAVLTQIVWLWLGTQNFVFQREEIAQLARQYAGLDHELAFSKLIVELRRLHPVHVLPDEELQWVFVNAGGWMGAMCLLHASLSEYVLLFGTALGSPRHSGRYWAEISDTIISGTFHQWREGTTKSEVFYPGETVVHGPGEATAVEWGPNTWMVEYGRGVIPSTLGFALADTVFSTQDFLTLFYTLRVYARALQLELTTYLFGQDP

[3] = target: T2, Sigma intracellular receptor 2 (Rattus norvegicus, UniProt Q5U3Y7); experiment: Displacement of [3H]-Di-o-tolylguanidine from sigma-2 receptor in rat liver membranes after 120 mins by scintillation counting method; type: cell membranes
T2 sequence (Q5U3Y7 whole entry): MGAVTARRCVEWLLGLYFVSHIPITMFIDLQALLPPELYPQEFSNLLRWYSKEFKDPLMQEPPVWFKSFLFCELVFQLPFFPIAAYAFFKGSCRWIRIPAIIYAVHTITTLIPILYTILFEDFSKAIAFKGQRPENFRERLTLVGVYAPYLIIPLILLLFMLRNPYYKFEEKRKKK

[4] = Displacement of [3H]-(+)-MK-801 from NMDA PCP binding site in pig brain cortex membrane at 1 uM incubated for 120 mins by scintillation counting method relative to control; type: cell membranes
[5] = target: Glutamate receptor ionotropic, NMDA 2B (Homo sapiens) (UniProt Q13224); experiment: Displacement of [3H]ifenprodil from human GluN2B expressed in mouse L(tk-) cell membranes at 1 uM incubated for 120 mins by scintillation counting method relative to control
Glutamate receptor ionotropic, NMDA 2B (Homo sapiens), sequence (Q13224 27-1484 limits assumed): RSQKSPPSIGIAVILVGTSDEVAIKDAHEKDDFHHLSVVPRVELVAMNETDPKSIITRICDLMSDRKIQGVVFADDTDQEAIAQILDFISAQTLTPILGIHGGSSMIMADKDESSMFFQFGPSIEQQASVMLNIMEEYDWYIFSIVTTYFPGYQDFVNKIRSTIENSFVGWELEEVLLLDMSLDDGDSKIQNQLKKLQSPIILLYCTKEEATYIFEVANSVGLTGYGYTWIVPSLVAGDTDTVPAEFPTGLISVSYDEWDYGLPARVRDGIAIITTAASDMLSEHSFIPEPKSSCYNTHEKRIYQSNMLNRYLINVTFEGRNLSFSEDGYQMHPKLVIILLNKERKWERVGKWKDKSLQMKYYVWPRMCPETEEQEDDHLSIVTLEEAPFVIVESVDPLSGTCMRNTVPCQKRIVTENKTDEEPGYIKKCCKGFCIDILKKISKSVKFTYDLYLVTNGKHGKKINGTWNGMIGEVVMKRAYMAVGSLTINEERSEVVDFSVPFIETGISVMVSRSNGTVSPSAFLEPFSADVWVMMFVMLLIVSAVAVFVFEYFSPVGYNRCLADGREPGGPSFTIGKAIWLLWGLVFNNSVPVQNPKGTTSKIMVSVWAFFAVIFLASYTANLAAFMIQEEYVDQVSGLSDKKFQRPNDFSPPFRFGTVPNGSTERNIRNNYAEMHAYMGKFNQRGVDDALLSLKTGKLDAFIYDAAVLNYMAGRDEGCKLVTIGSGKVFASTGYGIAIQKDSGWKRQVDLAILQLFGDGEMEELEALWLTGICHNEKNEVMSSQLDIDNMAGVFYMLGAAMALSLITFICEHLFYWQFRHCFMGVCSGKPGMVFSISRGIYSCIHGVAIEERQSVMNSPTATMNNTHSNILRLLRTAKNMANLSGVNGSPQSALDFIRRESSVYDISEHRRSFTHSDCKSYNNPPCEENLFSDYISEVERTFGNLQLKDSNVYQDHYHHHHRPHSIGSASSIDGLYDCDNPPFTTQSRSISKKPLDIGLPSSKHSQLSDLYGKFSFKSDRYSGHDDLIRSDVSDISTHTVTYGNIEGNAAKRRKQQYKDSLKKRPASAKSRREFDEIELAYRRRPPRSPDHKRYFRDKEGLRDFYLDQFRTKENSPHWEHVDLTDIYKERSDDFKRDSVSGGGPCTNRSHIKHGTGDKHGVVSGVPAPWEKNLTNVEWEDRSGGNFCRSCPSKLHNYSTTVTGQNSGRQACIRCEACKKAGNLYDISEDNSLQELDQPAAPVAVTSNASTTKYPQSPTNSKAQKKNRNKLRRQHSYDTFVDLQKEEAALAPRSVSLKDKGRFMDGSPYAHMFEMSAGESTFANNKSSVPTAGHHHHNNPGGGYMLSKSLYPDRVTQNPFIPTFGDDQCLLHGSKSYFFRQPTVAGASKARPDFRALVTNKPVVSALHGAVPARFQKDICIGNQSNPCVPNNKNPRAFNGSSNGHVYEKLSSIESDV
Summary of the method: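 Competition binding with [³H]ifenprodil on membranes of mouse fibroblast L(tk-) cells stably transfected with dexamethasone-inducible vectors for human GluN1a and human GluN2B; inhibition (%) of radioligand binding recorded at 1 μM test compound.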

[6] = target: Sigma non-opioid intracellular receptor 1 (Cavia porcellus) (UniProt Q60492); experiment: Displacement of [3H]-(+)pentazocine from sigma-1 receptor in guinea pig brain membranes after 120 mins by scintillation counting method relative to control; type: cell membranes; design: concentration or dose not given beside the values
Sigma non-opioid intracellular receptor 1 (Cavia porcellus), sequence (Q60492 whole entry): as the sequence (Q60492 whole entry) above

[7] = target: T3, Sigma intracellular receptor 2 (Rattus norvegicus) (UniProt Q5U3Y7); experiment: Displacement of [3H]-Di-o-tolylguanidine from sigma-2 receptor in rat liver membranes after 120 mins by scintillation counting method relative to control; type: cell membranes; design: concentration or dose not given beside the values
T3 sequence (whole entry): T2 sequence (Q5U3Y7 whole entry)

Cavia porcellus = species: Cavia porcellus; experiment: Displacement of [3H]-(+)-MK-801 from NMDA PCP binding site in pig brain cortex membrane at 1 uM incubated for 150 mins by scintillation counting method relative to control; type: cell membranes
[8] = target: T1, Sigma non-opioid intracellular receptor 1; experiment: Displacement of [3H]-(+)pentazocine from sigma-1 receptor in guinea pig brain membranes after 180 mins by scintillation counting method; type: cell membranes
[9] = target: T2, Sigma intracellular receptor 2; experiment: Displacement of [3H]-Di-o-tolylguanidine from sigma-2 receptor in rat liver membranes after 180 mins by scintillation counting method; type: cell membranes

Row | pKi [1] | pKi [2] | pKi [3] | inhibition [4] [%] | inhibition [5] [%] | inhibition [6] [%] | inhibition [7] [%] | inhibition (Cavia porcellus) [%] | pKi [8] | pKi [9] | SMILES
1 | 6.71 | 6.15 | 7.10 | 0 |  |  |  |  |  |  | Oc1ccc2c(c1)CCN(CCCCc1ccc(OCCF)cc1)CC2O (centres undefined)
2 |  |  |  | 4 | 4 | 31 | 22 |  |  |  | COc1ccc2c(c1)CCN(CCC#Cc1ccccc1OCCF)CC2O (centres undefined)
3 |  | 6.47 | 6.25 | 0 | 20 |  |  |  |  |  | COc1ccc2c(c1)CCN(CCCCc1cccs1)CC2O (centres undefined)
4 |  |  |  | 0 | 0 | 28 | 0 |  |  |  | COc1ccc2c(c1)CCN(CCCCc1cn(CCF)nn1)CC2O (centres undefined)
5 |  |  |  | 0 | 0 | 0 | 12 |  |  |  | OC1CN(CCC#Cc2ccc(OCCF)cc2)CCc2cc(OCc3ccccc3)ccc21 (centres undefined)
6 |  | 6.15 |  | 0 | 3 |  | 12 |  |  |  | COc1ccc2c(c1)CCN(CCC#Cc1ccc(OCCF)cc1)CC2O (centres undefined)
7 |  | 6.56 | 6.40 | 0 | 0 |  |  |  |  |  | COc1ccc2c(c1)CCN(CCCCc1cccnc1)CC2O (centres undefined)
8 |  | 6.15 | 6.23 | 0 | 19 |  |  |  |  |  | COc1ccc2c(c1)CCN(CCCCc1ccccc1OCCF)CC2O (centres undefined)
9 | 6.34 | 6.79 | 6.06 | 9 |  |  |  |  |  |  | COc1ccc2c(c1)CCN(CCCC#Cc1ccccc1)CC2O (centres undefined)
10 |  |  |  | 0 | 3 | 9 | 23 |  |  |  | COc1ccc2c(c1)CCN(CCC#Cc1cccc(OCCF)c1)CC2O (centres undefined)
11 |  |  |  | 0 | 0 | 0 | 0 |  |  |  | COc1ccc2c(c1)CCN(CCC#Cc1nccs1)CC2O (centres undefined)
12 |  | 6.25 |  | 15 | 18 |  | 15 |  |  |  | COc1ccc2c(c1)CCN(CCC#Cc1ccccc1)CC2O (centres undefined)
13 |  |  |  |  |  |  |  | 25 | 6.68 | 7.02 | COc1ccc2c(c1)CCN(CCCCc1ccccc1)CC2O (centres undefined)
14 |  |  |  | 0 | 13 | 21 | 20 |  |  |  | COc1ccc2c(c1)CCN(CCC#Cc1cccs1)CC2O (centres undefined)
15 |  |  |  | 0 | 1 | 5 | 9 |  |  |  | COc1ccc2c(c1)CCN(CCC#Cc1cccnc1)CC2O (centres undefined)
